# Active and inactive are the calls of the source. The calls are words filed in the database; no cut-off is given here.
# How the values were obtained:
# Toxoplasma gondii [1] = experiment: Antiparasitic activity against clindamycin-resistant Toxoplasma gondii 4 infected in HFF assessed as reduction of ycf24/UPRT genes copy number ratio at 10 uM treated for 48 hrs immediately after infection followed by reinoculated into fresh HFF monolayers measured after 48 hrs by RT-PCR analysis; format: functional
# Outline: (§1)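 Tachyzoites were seeded on confluent HFF in 6-well plates at 2×10^5 per well, in DMEM with 10% FBS and 1% PS at 37 °C, 5% CO2. Compound was added together with the parasite inoculum, and cultures ran 48 h. Harvested tachyzoites were reinoculated into fresh HFF without drug for a second cycle. Parasites were pelleted by centrifugation and the plastid ycf24 to nuclear UPRT copy ratio was read by qPCR (40 cycles, 94 °C 3 s / 60 °C 30 s). At least triplicate.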
# HFF = experiment: Cytotoxicity against HFF after 48 hrs by MTS assay; format: cell-based; settings: human
# Outline: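 Low-passage HFF seeded in 96-well plates and incubated 24h at 37 °C, then exposed to varying macrolide concentrations for 2 days; medium replaced with fresh medium plus MTS, 4h at 37 °C, absorbance 490 nm; CC50 = dose reducing viability by 50%.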
# Toxoplasma gondii [2] = experiment: Antiparasitic activity against green fluorescent protein expressing […] deficient Toxoplasma gondii RH infected in HFF at 5 to 50 uM treated 6 hrs after infection measured after 48 hrs; format: functional, organism-based
# Outline: (§2)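 GFP-expressing RHΔhxgprt tachyzoites were grown on HFF on glass coverslips in 12-well plates (2×10^4/well). Compound was added either with the parasites ("0h", 48 h) or after a 6 h pre-infection and medium change ("6h", 42 h). Parasites per vacuole were counted by fluorescence microscopy in at least 50 random vacuoles per well. Three independent experiments.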
# Toxoplasma gondii [3] = experiment: Antiparasitic activity against green fluorescent protein expressing hwgprt deficient Toxoplasma gondii RH infected in HFF assessed as reduction of ycf24/UPRT genes copy number ratio at 1 uM treated for 48 hrs after 6 hrs infection followed by reinoculated into fresh HFF monolayers measured after 48 hrs by RT-PCR analysis; format: functional
# Toxoplasma gondii [4] = experiment: Antiparasitic activity against yellow fluorescent protein expressing Toxoplasma gondii 2F-1 infected in HFF treated 6 hrs after infection measured after 48 hrs; format: functional, organism-based
# Toxoplasma gondii [5] = experiment: Antiparasitic activity against green fluorescent protein expressing hwgprt deficient Toxoplasma gondii RH infected in HFF assessed as reduction of ycf24/UPRT genes copy number ratio at 10 uM […] followed by reinoculated into fresh HFF monolayers measured after 48 hrs by RT-PCR analysis; format: functional
# Toxoplasma gondii [6] = experiment: Antiparasitic activity against green fluorescent protein expressing […] deficient Toxoplasma gondii RH assessed as parasite doubling time at 5 to 50 uM treated immediately after infection for 48 hrs followed by reinoculated into fresh HFF monolayers measured after 48 hrs; format: functional
# Outline: (§3)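 HFF were grown on glass coverslips in 12-well plates and infected with 2×10^4 GFP tachyzoites per well. Compound was added with the inoculum; the first cycle ran 48 h, and the second cycle ran in fresh HFF without drug. Parasites per vacuole were counted by fluorescence microscopy, at least 50 random vacuoles per well, to derive doubling time. Three independent experiments.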
# Toxoplasma gondii [7] = experiment: Antiparasitic activity against green fluorescent protein expressing […] deficient Toxoplasma gondii RH infected in HFF assessed as parasite doubling time at 5 to 50 uM treated immediately after infection measured after 48 hrs; format: functional; outline: as §3
# Toxoplasma gondii [8] = experiment: Antiparasitic activity against green fluorescent protein expressing hwgprt deficient Toxoplasma gondii RH infected in HFF assessed as reduction of ycf24/UPRT genes copy number ratio at 0.1 uM treated for 48 hrs after 6 hrs infection followed by reinoculated into fresh HFF monolayers measured after 48 hrs by RT-PCR analysis; format: functional
# Outline: (§4)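 Tachyzoites were seeded on confluent HFF monolayers in 6-well plates at 2×10^5 per well, in DMEM with 10% FBS and 1% PS at 37 °C, 5% CO2. After 6 h pre-infection, the medium was replaced with medium containing compound for 42 h. Released parasites were reinoculated into fresh HFF without drug for 48 h, collected by centrifugation, and measured by qPCR as the ratio of plastid ycf24 to nuclear UPRT copies. At least triplicate.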
# Toxoplasma gondii [9] = experiment: Antiparasitic activity against green fluorescent protein expressing hwgprt deficient Toxoplasma gondii RH infected in HFF at 5 to 50 uM treated immediately after infection measured after 48 hrs followed by reinoculated into fresh HFF monolayers measured after 48 hrs; format: functional, organism-based
# Toxoplasma gondii [10] = experiment: Antiparasitic activity against yellow fluorescent protein expressing Toxoplasma gondii 2F-1 treated 6 hrs after infection for 42 hrs followed by reinoculated into fresh HFF monolayers measured after 48 hrs; format: functional, organism-based
# Outline: (§5)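 Two-cycle protocol in HFF at 37 °C, 5% CO2, DMEM with 10% FBS. "0h": compound added with parasites, 48 h. "6h": parasites pre-incubated 6 h, uninvaded parasites removed, fresh medium with compound added, 42 h. Released tachyzoites were then harvested, purified and inoculated into fresh HFF without compound for the 2nd cycle. At least triplicate.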
# Toxoplasma gondii [11] = experiment: Antiparasitic activity against clindamycin-resistant Toxoplasma gondii 4 infected in HFF assessed as reduction of ycf24/UPRT genes copy number ratio at 1 uM treated for 48 hrs after 6 hrs infection followed by reinoculated into fresh HFF monolayers measured after 48 hrs by RT-PCR analysis; format: functional
# Bacillus subtilis = experiment: Antibacterial activity against Bacillus subtilis; format: functional
# Toxoplasma gondii [12] = experiment: Antiparasitic activity against green fluorescent protein expressing […] deficient Toxoplasma gondii RH infected in HFF assessed as decrease in density of parasitophorous vacuoles at 10 uM treated immediately after infection measured after 24 hrs by microscopic analysis; format: functional, organism-based
# Outline: (§6)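 GFP T. gondii RHΔhxgprt in HFF, compound (10 μM) added either with the inoculum ("0h") or after 6 h pre-infection and washing ("6h"); vacuoles per microscope field scored at 24 h, at least 20 random fields from each of three experiments.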
# Toxoplasma gondii [13] = experiment: Antiparasitic activity against clindamycin-resistant Toxoplasma gondii 4 infected in HFF assessed as reduction of ycf24/UPRT genes copy number ratio at 0.1 uM treated for 48 hrs immediately after infection followed by reinoculated into fresh HFF monolayers measured after 48 hrs by RT-PCR analysis; format: functional; outline: as §1
# Toxoplasma gondii [14] = experiment: Antiparasitic activity against clindamycin-resistant Toxoplasma gondii 4 infected in HFF assessed as reduction of ycf24/UPRT genes copy number ratio at 0.1 uM treated for 48 hrs after 6 hrs infection followed by reinoculated into fresh HFF monolayers measured after 48 hrs by RT-PCR analysis; format: functional; outline: as §4
# Toxoplasma gondii [15] = experiment: Antiparasitic activity against green fluorescent protein expressing […] deficient Toxoplasma gondii RH infected in HFF assessed as decrease in density of parasitophorous vacuoles at 10 uM treated 6 hrs after infection measured after 24 hrs by microscopic analysis; format: functional, organism-based; outline: as §6
# Toxoplasma gondii [16] = experiment: Antiparasitic activity against green fluorescent protein expressing […] deficient Toxoplasma gondii RH infected in HFF assessed as reduction of ycf24/UPRT genes copy number ratio at 1 uM treated for 48 hrs immediately after infection followed by reinoculated into fresh HFF monolayers measured after 48 hrs by RT-PCR analysis; format: functional
# Outline: (§7)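 Tachyzoites were seeded on confluent HFF in 6-well plates at 2×10^5 per well, in DMEM with 10% FBS and 1% PS at 37 °C, 5% CO2. Harvested tachyzoites were reinoculated into fresh HFF without drug for a second cycle. Parasites were pelleted by centrifugation and the plastid ycf24 to nuclear UPRT copy ratio was read by qPCR (40 cycles, 94 °C 3 s / 60 °C 30 s). At least triplicate.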
# Toxoplasma gondii [17] = experiment: Antiparasitic activity against green fluorescent protein expressing […] deficient Toxoplasma gondii RH infected in HFF assessed as reduction of ycf24/UPRT genes copy number ratio at 0.1 uM treated for 48 hrs immediately after infection followed by reinoculated into fresh HFF monolayers measured after 48 hrs by RT-PCR analysis; format: functional; outline: as §1
# Toxoplasma gondii [18] = experiment: Antiparasitic activity against clindamycin-resistant Toxoplasma gondii 4 infected in HFF assessed as reduction of ycf24/UPRT genes copy number ratio at 1 uM treated for 48 hrs immediately after infection followed by reinoculated into fresh HFF monolayers measured after 48 hrs by RT-PCR analysis; format: functional; outline: as §7
# Toxoplasma gondii [19] = experiment: Antiparasitic activity against green fluorescent protein expressing hwgprt deficient Toxoplasma gondii RH infected in HFF at 5 to 50 uM treated immediately after infection measured after 48 hrs; format: functional, organism-based; outline: as §2
# Toxoplasma gondii [20] = experiment: Antiparasitic activity against green fluorescent protein expressing […] deficient Toxoplasma gondii RH infected in HFF at 5 to 50 uM treated 6 hrs after infection measured after 48 hrs followed by reinoculated into fresh HFF monolayers measured after 48 hrs; format: functional, organism-based; outline: as §2
# Toxoplasma gondii [21] = experiment: Antiparasitic activity against yellow fluorescent protein expressing Toxoplasma gondii 2F-1 infected in HFF treated immediately after infection measured after 48 hrs; format: functional, organism-based; settings: 2F-1, 48 h
# Toxoplasma gondii [22] = experiment: Antiparasitic activity against green fluorescent protein expressing hwgprt deficient Toxoplasma gondii RH infected in HFF assessed as reduction of ycf24/UPRT genes copy number ratio at 10 uM treated for 42 hrs starting 6 hrs after infection followed by reinoculated into fresh HFF monolayers measured after 48 hrs by RT-PCR analysis
# Toxoplasma gondii [23] = experiment: Antiparasitic activity against clindamycin-resistant Toxoplasma gondii 4 infected in HFF assessed as reduction of ycf24/UPRT genes copy number ratio at 10 uM treated for 48 hrs after 6 hrs infection followed by reinoculated into fresh HFF monolayers measured after 48 hrs by RT-PCR analysis; format: functional; outline: as §4
# Toxoplasma gondii [24] = experiment: Antiparasitic activity against Toxoplasma gondii 2F-1 expressing yellow fluorescent protein infected in HFF after 4 days; format: functional, organism-based; settings: 2F-1, 96 h
# Toxoplasma gondii [25] = experiment: Antiparasitic activity against yellow fluorescent protein expressing Toxoplasma gondii 2F-1 treated immediately after infection for 48 hrs followed by reinoculated into fresh HFF monolayers measured after 48 hrs; format: functional, organism-based; settings: 2F-1, 48 h; outline: as §5
# Toxoplasma gondii [26] = experiment: Antiparasitic activity against green fluorescent protein expressing hwgprt deficient Toxoplasma gondii RH at 5 uM treated immediately after infection for 48 hrs followed by reinoculated into fresh HFF monolayers measured after 48 hrs; format: functional, organism-based; outline: as §5
# Toxoplasma gondii [27] = experiment: Antiparasitic activity against green fluorescent protein expressing […] deficient Toxoplasma gondii RH assessed as parasite doubling time at 5 uM treated immediately after infection for 48 hrs followed by reinoculated into fresh HFF monolayers measured after 48 hrs; format: functional; outline: as §3
# Toxoplasma gondii [28] = experiment: Antiparasitic activity against green fluorescent protein expressing […] deficient Toxoplasma gondii RH infected in HFF assessed as parasite doubling time at 5 uM treated immediately after infection measured after 48 hrs; format: functional; outline: as §3
# Toxoplasma gondii [29] = experiment: Antiparasitic activity against green fluorescent protein expressing hwgprt deficient Toxoplasma gondii RH at 5 uM treated 6 hrs after infection for 42 hrs followed by reinoculated into fresh HFF monolayers measured after 48 hrs; format: functional, organism-based; outline: as §5
# Toxoplasma gondii [30] = experiment: Antiparasitic activity against green fluorescent protein expressing […] deficient Toxoplasma gondii RH infected in HFF at 5 uM treated immediately after infection measured after 48 hrs; format: functional, organism-based; outline: as §2
# Toxoplasma gondii [31] = experiment: Antiparasitic activity against green fluorescent protein expressing […] deficient Toxoplasma gondii RH infected in HFF at 5 uM treated 6 hrs after infection measured after 48 hrs; format: functional, organism-based; outline: as §2
Structure (SMILES),Ratio (Toxoplasma gondii [1]),CC50 (HFF) [µM],Ratio (Toxoplasma gondii [3]),IC50 (Toxoplasma gondii [4]) [µM],Ratio (Toxoplasma gondii [5]),Ratio (Toxoplasma gondii [8]),IC50 (Toxoplasma gondii [10]) [µM],Ratio (Toxoplasma gondii [11]),MIC (Bacillus subtilis) [µM],Activity (Toxoplasma gondii [12]),Ratio (Toxoplasma gondii [13]),Ratio (Toxoplasma gondii [14]),Ratio (Toxoplasma gondii [16]),Ratio (Toxoplasma gondii [17]),Ratio (Toxoplasma gondii [18]),IC50 (Toxoplasma gondii [21]) [µM],Ratio (Toxoplasma gondii [22]),Ratio (Toxoplasma gondii [23]),IC50 (Toxoplasma gondii [24]) [µM],IC50 (Toxoplasma gondii [25]) [µM],also measured
CC[C@H]1OC(=O)[C@H](C)[C@@H](O[C@H]2C[C@@](C)(OC)[C@@H](O)[C@H](C)O2)[C@H](C)[C@@H](O[C@@H]2O[C@H](C)C[C@H](N(C)C)[C@H]2O)[C@](C)(O)C[C@@H](C)CN(C)[C@H](C)[C@@H](O)[C@]1(C)O [AZITHROMYCIN],10,174,3,44,3,15,0.6,3,0.15,inactive,18,13,7,7,8,29,10,4,20,0.6,Activity (Toxoplasma gondii [2]): Active; Time (Toxoplasma gondii [6]): >16 h; Time (Toxoplasma gondii [7]): 9.5 h; Activity (Toxoplasma gondii [9]): Active; Activity (Toxoplasma gondii [15]): inactive; Activity (Toxoplasma gondii [19]): Active; Activity (Toxoplasma gondii [20]): Active
CC[C@H]1OC(=O)[C@H](C)[C@@H](O[C@H]2C[C@@](C)(OC)[C@@H](O)[C@H](C)O2)[C@H](C)[C@@H](O[C@@H]2O[C@H](C)C[C@H](N(C)C)[C@H]2O)[C@](C)(O)C[C@@H](C)CN(Cc2ccccc2)[C@H](C)[C@@H](O)[C@]1(C)O,11,32,5,9,6,17,0.5,3,0.3,Active,23,15,7,13,8,5,13,5,2,0.5,Activity (Toxoplasma gondii [26]): Active; Time (Toxoplasma gondii [27]): >16 h; Time (Toxoplasma gondii [28]): 9.5 h; Activity (Toxoplasma gondii [29]): Active; Activity (Toxoplasma gondii [30]): Active; Activity (Toxoplasma gondii [31]): Active
